Shown are actives, neighbours in structure and some others; about 9.6% of the full set was active somewhere.
PMI activator = activators of human phosphomannose isomerase. activation factor at 20 µM. purified human PMI, coupled resazurin fluorescence, 20 min; active compounds read high; 1 = vehicle control, 0 substrate-free wells. 190,000 compounds, 0.005% hits;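 active means activation factor of 2 or more at 20 µM, relative to plate controls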
Target sequence (P34949 whole entry, looked up): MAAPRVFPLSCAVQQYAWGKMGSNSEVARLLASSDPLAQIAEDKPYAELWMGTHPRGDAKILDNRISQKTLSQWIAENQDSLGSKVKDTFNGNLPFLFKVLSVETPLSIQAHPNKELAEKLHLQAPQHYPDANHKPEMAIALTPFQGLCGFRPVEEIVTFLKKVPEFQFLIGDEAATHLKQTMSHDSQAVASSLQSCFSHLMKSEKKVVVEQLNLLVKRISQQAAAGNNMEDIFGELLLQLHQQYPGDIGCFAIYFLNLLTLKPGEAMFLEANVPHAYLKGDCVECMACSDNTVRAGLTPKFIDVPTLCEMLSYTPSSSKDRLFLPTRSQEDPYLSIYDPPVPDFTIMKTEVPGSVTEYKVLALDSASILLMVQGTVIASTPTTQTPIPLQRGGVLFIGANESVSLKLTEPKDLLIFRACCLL
L major viab = reduces viability of Leishmania major promastigotes. resazurin fluorescence viability. inhibition, % at 10 µM. 200,000 compounds, 9% hits; in the data active means inhibition above about 50%;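 further: promastigotes grown with compound for 44 hours at 28 °C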
PMI act satM6P = activators of human phosphomannose isomerase at near-saturating mannose 6-phosphate; P34949; coupled PMI enzyme assay, resazurin fluorescence, 20 min; active compounds read high; 1 = untreated enzyme, 0 = substrate-free blank; activation factor at 20 µM; 190,000 compounds, 0.34% hits;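 active means activation factor of 2 or more at 20 µM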
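Material: human phosphomannose isomerase with PGI, G6PDH, diaphorase coupling enzymes / Reagent: Man-6-P substrate 1.0 mM / Dosing: single compound dose of 20 µM, 1% DMSO final / Incubation: enzyme reaction with compound 20 min at room temperature / Signal: resorufin fluorescence (Ex 544/Em 590 nm) from resazurin via diaphorase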
PTEN del growth = growth suppressors of cells with PTEN tumor suppressor deletion. HCT116 PTEN-null viability, CellTiter-Glo, 60 h; active compounds read low. viability, % at 10 µM. 140,000 compounds, 1.2% hits. AID 827;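 active means viability at or below a set limit, 4 SD under the median of all tested compounds, cut at about 3.7% in these data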;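 further: PTEN knockout HCT116 line with beta catenin targeted HCT116 as companion control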
bCat KO growth = beta-catenin-lacking colon tumor cell growth suppression. HCT116 beta-catenin knockout viability, CellTiter-Glo, 60 h; active compounds read low. viability, % at 10 µM. 140,000 compounds, 1.5% hits;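 active means viability at or under a set limit, the compound median less 4 SD, cut at about 6% in these data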
Of the large screens only hits and unclear results are named; the others gave an inactive call.

Cc1ccc2nc(-c3ccncc3)c(NC3CCCC3)n2c1	none (no result: PTEN del growth, bCat KO growth)
COc1ccc(C(C)=O)cc1COC(=O)c1cccnc1SC	none (no result: PTEN del growth, bCat KO growth)
COc1ccccc1NS(=O)(=O)c1cccc(C(=O)N/N=C/c2c(C)nn(-c3ccccc3)c2N2CCCC2)c1	L major viab 96.2
O=C(c1ccco1)N1CCN(C(c2ccccc2F)c2nnnn2Cc2cccs2)CC1 (configuration not stated)	none
COc1cc(NC(=O)C2=C(N3CCOCC3)/C(=C\c3ccc(N(C)C)cc3)CCC2)cc(OC)c1OC	L major viab 98
CC(C)OP(=O)(OC(C)C)C(Nc1ccccc1)c1cccc2c1OCO2 (configuration not stated)	none
COCCNC(=O)/C(C#N)=C/c1ccc(O)c([N+](=O)[O-])c1	none (no result: PTEN del growth, bCat KO growth)
COc1cccc(C(c2nnnn2Cc2ccccc2)N2CCN(C(=O)c3ccco3)CC2)c1OC (configuration not stated)	L major viab 78.9
O=[N+]([O-])c1cccnc1N1CCN(c2ccc(F)cc2)CC1	none (no result: PTEN del growth, bCat KO growth)
Cc1ccc(N/C(=N/S(=O)(=O)c2cccs2)c2ccccc2)c(C)c1	none (no result: PTEN del growth, bCat KO growth)
O=C(Cc1c2ccccc2nc2ccccc12)c1ccccc1	none
CCOC(=O)c1c(CN(C)C)n(C)c2ccc(OC(C)=O)cc12	L major viab 67.4
O=C(Cc1ccccc1)N1CCCC1c1ccccc1 (configuration not stated)	none
Brc1c(OCCOCCn2cncn2)ccc2ccccc12	L major viab 65
CCC(CC)C1C(C#N)=C(N)Oc2n[nH]c(C)c21 (configuration not stated)	L major viab 99
CC1CCN(CCC(=O)N/N=C/c2ccc([N+](=O)[O-])cc2)CC1	L major viab 81 (no result: PTEN del growth, bCat KO growth)
O=C(CN1C2=NCCCN2c2ccccc21)c1cccs1	none
c1ccc2c(c1)nc1n2CCN1	none
O=C(O)COc1ccc2c(c1)OCCO2	none
O=C(CNC(=O)c1ccccc1)N/N=C/c1cc(Br)ccc1O	L major viab 80.4
NC(=O)CSc1nccn1Cc1ccc(Cl)cc1	none (no result: PTEN del growth, bCat KO growth)
Cc1ccc(/C=N/Nc2nc3ccccc3[nH]2)s1	L major viab 57
Cc1ccc(-n2c(CNC(=O)c3cccs3)nnc2SCC(=O)NO)cc1	none (no result: PTEN del growth, bCat KO growth)
Cc1c(/C=N/NC(=O)c2cccnc2)c2ccccn2c1C(=O)c1ccc(F)cc1	L major viab 53
O=C(NNC(=O)c1cc(-c2ccc(Cl)cc2Cl)nc2ccccc12)Nc1ccccc1	L major viab 70
COc1cc(C(=O)OC2CC3CCC2(C)C3(C)C)ccc1OC(C)=O (configuration not stated)	none (no result: PTEN del growth, bCat KO growth)
OCCC1CN(Cc2ccc3nsnc3c2)CCN1CCc1ccccc1 (configuration not stated)	L major viab 84 (no result: PTEN del growth, bCat KO growth)
O=C1C2C3CCC(C3NCc3ccccc3)C2C(=O)N1Cc1ccccc1 (configuration not stated)	L major viab 60
O=C(CNC(=O)c1ccccc1F)N/N=C/c1cc(Br)ccc1OC(=O)/C=C/c1ccco1	L major viab 87
CCOc1ccc(C(=O)Nc2nc3ccccc3[nH]2)cc1OCC	L major viab 52.0 (no result: PTEN del growth, bCat KO growth)
COc1ccc(NC(=O)CSc2nnc(-c3cccnc3)n2Cc2ccco2)c(OC)c1	none
COc1ccc(CN2CCCC(C(=O)c3ccc(SC)cc3)C2)cc1Cn1cccn1 (configuration not stated)	L major viab 90 (no result: PTEN del growth, bCat KO growth)
Cc1ccc(-n2c(=O)c3c4c(sc3n(Cc3cc(=O)n5ccccc5n3)c2=O)CCC4)cc1C	L major viab 74
O=c1cc(-c2ccc(Cl)cc2)[nH][nH]1	none
CC(=O)NCCCc1nc2ccccc2n1Cc1cc(C)ccc1C	none (no result: PTEN del growth, bCat KO growth)
O=C(O)c1ccccc1C(=O)NNc1ccc(F)cc1F	PMI act satM6P 2.5 (no result: PTEN del growth, bCat KO growth)
OC(CNCC1CCCO1)Cn1c2ccc(Cl)cc2c2cc(Cl)ccc21 (configuration not stated)	L major viab 100.4, PTEN del growth 2.1, bCat KO growth 1.5
Cc1ccc(S(=O)(=O)Nc2ccccc2-c2ccccc2NS(=O)(=O)c2ccc(C)cc2)cc1	L major viab 96
O=C(c1cccc(F)c1)N1CCC(N2CCOCC2)CC1	L major viab 62.5
Cc1nn(C)c(C)c1Nc1ccc(N2C(=O)C3CC=CCC3C2=O)cc1[N+](=O)[O-] (configuration not stated)	none (no result: PTEN del growth, bCat KO growth)
C/C(CC(=O)NC(C)(C)C)=N\NC(N)=S	none (no result: PTEN del growth, bCat KO growth)
COC(=O)c1ccc(CNC(=O)CN(CCC(C)C)S(=O)(=O)c2ccc3c(c2)OCCO3)cc1	L major viab 55.8
Cc1ccc(/C=N/NC(=O)CC(=O)NCc2cccnc2)cc1	none
Cc1ccc(C(OCC(C)(C)C[N+](C)(C)C)c2ccccc2)cc1 (configuration not stated)	L major viab 100 (no result: PTEN del growth, bCat KO growth)
CN(C)c1ccc(C2CC(c3cccc(NS(C)(=O)=O)c3)=NN2C(=O)c2ccccc2)cc1 (configuration not stated)	L major viab 60 (no result: PTEN del growth, bCat KO growth)
Cc1cccc(C)c1N(CC(=O)N/N=C/c1cc(Br)c(C)o1)S(C)(=O)=O	L major viab 71
CCOC(=O)c1ccc(N2C(=O)c3n[nH]c(-c4ccco4)c3C2c2ccc([N+](=O)[O-])cc2)cc1 (configuration not stated)	L major viab 98
CC(=O)c1cc(N2CCOCC2)ccc1[N+](=O)[O-]	none (no result: PTEN del growth, bCat KO growth)
O=C(Cn1cc(C(F)(F)F)cc(Cl)c1=O)Nc1cc(S(=O)(=O)N2CCOCC2)ccc1Cl	none
CC(C)C(=O)NNC(=O)CSc1nc(C2CCCCC2)nc2ccccc12	none
CC(C)Cn1c(N)c(C(=O)COC(=O)c2cccnc2Cl)c(=O)n(C)c1=O	none (no result: PTEN del growth, bCat KO growth)
O=C(CCc1cnccn1)NC1CCCc2c1cnn2-c1ccc(F)cc1F (configuration not stated)	none (no result: PTEN del growth, bCat KO growth)
CCC(=O)NC(c1ccc(N(C)C)cc1)c1c(O)ccc2ccccc12 (configuration not stated)	L major viab 100 (no result: PTEN del growth, bCat KO growth)
C/C(=C\c1ccccc1)CN1CCC(C(=O)N2CCCCC2)CC1	none
COc1ccc(Sc2nnc(Cc3ccccc3)c3ccccc23)cc1	L major viab 85
O=S(=O)(NCC(Nc1ccc(Cl)cc1)c1ccccc1)c1ccc(Cl)cc1 (configuration not stated)	L major viab 58
CSc1ccccc1NC(=O)CO/N=C(\C)c1cc2ccccc2o1	L major viab 95.3
O=C(NCCc1ccccn1)c1cc(-c2ccc(Cl)c(Cl)c2Cl)nc2ccccc12	none
COc1ccc(C(c2nnnn2Cc2ccccc2)N2CCN(C(=O)c3ccco3)CC2)cc1 (configuration not stated)	L major viab 57.7
CCOc1ccccc1NC(=O)C(NCC1(N2CCCCC2)CCCCC1)c1ccccc1 (configuration not stated)	L major viab 66 (no result: PTEN del growth, bCat KO growth)
O=C(NC1CCCC1)c1ccc([N+](=O)[O-])s1	L major viab 98 (no result: PTEN del growth, bCat KO growth)
Cc1cc(C(=O)CSc2n[nH]c(-c3ccccc3F)n2)c(C)n1Cc1cccs1	L major viab 83
OCCNCCCOc1cc(Cl)ccc1Cl	none (no result: PTEN del growth, bCat KO growth)
